Calls of active or inactive are those of the source. The rule behind the calls is not given here.
Tests used:
MDA-MB-435 = experiment: Antiproliferative activity against human MDA-MB-435 cells assessed as reduction in cell viability incubated for 72 hrs by CCK8 assay; assay type: functional, cell-based; conditions: MDA-MB-435, 72 h
HCT-116 = experiment: Antiproliferative activity against human HCT116 cells assessed as reduction in cell viability incubated for 72 hrs by CCK8 assay; assay type: functional, cell-based; conditions: HCT-116, 72 h
A549 = experiment: Antiproliferative activity against human A549 cells assessed as reduction in cell viability incubated for 72 hrs by CCK8 assay; assay type: functional, cell-based; conditions: A549, 72 h
[1] = target: T1, DNA topoisomerase 1 (Escherichia coli (strain K12)) (UniProt P06612); experiment: Inhibition of Escherichia coli Top1 assessed as decrease in relaxation of supercoiled pBR322 plasmid DNA at 100 uM using supercoiled pBR322 plasmid DNA as substrate incubated for 15 mins by agarose gel electrophoresis analysis
T1 sequence (whole entry): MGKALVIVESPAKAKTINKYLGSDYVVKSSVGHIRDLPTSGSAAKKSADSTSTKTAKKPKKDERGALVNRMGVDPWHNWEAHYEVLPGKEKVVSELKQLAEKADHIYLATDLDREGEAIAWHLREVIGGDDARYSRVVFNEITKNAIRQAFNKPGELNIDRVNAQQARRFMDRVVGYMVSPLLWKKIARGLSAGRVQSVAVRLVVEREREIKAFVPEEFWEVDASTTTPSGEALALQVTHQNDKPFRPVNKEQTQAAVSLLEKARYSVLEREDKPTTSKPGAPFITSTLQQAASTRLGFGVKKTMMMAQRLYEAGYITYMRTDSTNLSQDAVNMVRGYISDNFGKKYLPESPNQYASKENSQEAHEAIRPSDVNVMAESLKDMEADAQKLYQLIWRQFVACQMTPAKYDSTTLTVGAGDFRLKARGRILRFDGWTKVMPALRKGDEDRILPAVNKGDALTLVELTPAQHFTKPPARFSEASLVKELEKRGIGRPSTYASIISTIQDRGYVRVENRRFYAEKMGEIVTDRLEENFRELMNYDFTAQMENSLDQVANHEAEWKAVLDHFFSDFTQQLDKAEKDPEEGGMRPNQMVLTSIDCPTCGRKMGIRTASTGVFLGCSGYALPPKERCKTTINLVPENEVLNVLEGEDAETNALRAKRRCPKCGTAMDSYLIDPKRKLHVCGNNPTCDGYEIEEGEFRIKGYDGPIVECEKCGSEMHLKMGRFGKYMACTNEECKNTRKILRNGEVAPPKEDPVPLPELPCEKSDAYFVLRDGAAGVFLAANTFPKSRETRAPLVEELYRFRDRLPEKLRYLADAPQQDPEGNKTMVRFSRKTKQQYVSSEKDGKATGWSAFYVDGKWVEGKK

[2] = target: DNA topoisomerase 2-alpha (Homo sapiens) (UniProt P11388); experiment: Inhibition of human Top2alpha assessed as decrease in relaxation of supercoiled pBR322 plasmid DNA at 100 uM using supercoiled pBR322 plasmid DNA as substrate incubated for 30 mins by agarose gel electrophoresis analysis
Sequence of DNA topoisomerase 2-alpha (Homo sapiens) (P11388 whole entry): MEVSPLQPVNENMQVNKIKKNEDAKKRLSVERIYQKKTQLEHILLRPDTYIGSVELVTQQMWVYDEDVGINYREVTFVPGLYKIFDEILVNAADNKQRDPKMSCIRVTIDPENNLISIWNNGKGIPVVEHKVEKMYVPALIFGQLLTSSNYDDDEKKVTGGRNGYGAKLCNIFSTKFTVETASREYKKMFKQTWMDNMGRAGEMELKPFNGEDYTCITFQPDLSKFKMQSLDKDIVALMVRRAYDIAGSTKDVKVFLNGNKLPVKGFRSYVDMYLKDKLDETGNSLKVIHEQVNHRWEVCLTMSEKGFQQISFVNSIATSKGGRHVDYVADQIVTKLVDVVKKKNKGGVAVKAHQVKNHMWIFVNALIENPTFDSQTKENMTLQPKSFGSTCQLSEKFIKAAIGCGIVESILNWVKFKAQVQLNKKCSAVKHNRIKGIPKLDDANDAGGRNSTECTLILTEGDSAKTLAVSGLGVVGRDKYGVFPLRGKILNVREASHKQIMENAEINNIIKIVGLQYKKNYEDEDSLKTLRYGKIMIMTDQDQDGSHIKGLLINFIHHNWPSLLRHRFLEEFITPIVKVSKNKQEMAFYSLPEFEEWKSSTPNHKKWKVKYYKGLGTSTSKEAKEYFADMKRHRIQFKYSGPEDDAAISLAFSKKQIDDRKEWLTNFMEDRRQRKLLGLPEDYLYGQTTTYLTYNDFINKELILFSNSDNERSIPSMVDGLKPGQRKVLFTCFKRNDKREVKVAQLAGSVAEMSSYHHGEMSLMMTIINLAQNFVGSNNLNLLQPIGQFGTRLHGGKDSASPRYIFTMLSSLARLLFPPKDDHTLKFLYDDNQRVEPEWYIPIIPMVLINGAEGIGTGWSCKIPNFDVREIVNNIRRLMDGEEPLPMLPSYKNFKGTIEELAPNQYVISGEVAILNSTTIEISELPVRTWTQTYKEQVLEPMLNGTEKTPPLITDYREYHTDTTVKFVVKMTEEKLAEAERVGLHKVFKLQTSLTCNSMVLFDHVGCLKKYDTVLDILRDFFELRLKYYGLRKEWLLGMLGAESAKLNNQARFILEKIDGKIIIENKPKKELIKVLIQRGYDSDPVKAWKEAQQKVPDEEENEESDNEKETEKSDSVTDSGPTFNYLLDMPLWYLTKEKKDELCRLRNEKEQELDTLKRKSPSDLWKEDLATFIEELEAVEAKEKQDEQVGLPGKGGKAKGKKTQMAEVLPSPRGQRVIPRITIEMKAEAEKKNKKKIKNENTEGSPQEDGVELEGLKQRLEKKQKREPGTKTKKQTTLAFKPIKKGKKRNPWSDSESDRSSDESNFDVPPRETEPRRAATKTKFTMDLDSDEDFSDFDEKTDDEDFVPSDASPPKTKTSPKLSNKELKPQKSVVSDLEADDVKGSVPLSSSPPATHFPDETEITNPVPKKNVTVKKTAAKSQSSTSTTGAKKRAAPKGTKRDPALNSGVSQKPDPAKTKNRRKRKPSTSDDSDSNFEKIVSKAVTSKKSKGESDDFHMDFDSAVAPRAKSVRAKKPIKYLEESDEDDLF

K562 = experiment: Antiproliferative activity against human K562 cells assessed as reduction in cell viability incubated for 72 hrs by CCK8 assay; assay type: functional, cell-based; conditions: K562, 72 h
[3] = Antiproliferative activity against human SW579 cells assessed as reduction in cell viability incubated for 72 hrs by CCK8 assay; assay type: functional, cell-based; conditions: SW579, 72 h
SK-HEP1 = experiment: Antiproliferative activity against human SKHEP1 cells assessed as reduction in cell viability incubated for 72 hrs by CCK8 assay; assay type: functional, cell-based; conditions: SK-HEP1, 72 h
[4] = target: T1, DNA topoisomerase 1 (Escherichia coli (strain K12)); experiment: Poison activity at Escherichia coli Top1 assessed as increase in […] band intensity at 100 uM using supercoiled pUC19 plasmid DNA as substrate incubated for 30 mins by agarose gel electrophoresis analysis
Summary of the method: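 Supercoiled pUC19 plasmid DNA incubated with Top1 and test compound at 100, 50, 25 and 12.5 μM. Lanes: DNA alone, DNA + Top1, and DNA + Top1 + camptothecin (100 μM) as reference. Products resolved on gel to follow Top1-mediated relaxation.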

PC-3 = experiment: Antiproliferative activity against human PC3 cells assessed as reduction in cell viability incubated for 72 hrs by CCK8 assay; assay type: functional, cell-based; conditions: PC-3, 72 h
[5] = Antiproliferative activity against human MV-3 cells assessed as reduction in cell viability incubated for 72 hrs by CCK8 assay; assay type: functional, cell-based; conditions: MV-3, 72 h
BEL-7404 tumor cell line = experiment: Antiproliferative activity against human Bel7404 cells assessed as reduction in cell viability incubated for 72 hrs by CCK8 assay; assay type: functional, cell-based; conditions: BEL-7404, 72 h
NCI-H446 = experiment: Antiproliferative activity against human NCI-H446 cells assessed as reduction in cell viability incubated for 72 hrs by CCK8 assay; assay type: functional, cell-based; conditions: NCI-H446, 72 h

Row | Compound | IC50 (MDA-MB-435) [µM] | IC50 (HCT-116) [µM] | IC50 (A549) [µM] | other results
1 | COc1ccc2c(c1)cc1n2CCN2C(=O)c3cc(N)ccc3N(C)C12 (configuration not stated) | > 200 | > 200 | > 200 | –
2 | COc1ccc2c(c1)cc1n2CCN2C(=O)c3sccc3N(C)C12 (configuration not stated) | 44.6 | 9.5 | 47 | –
3 | CN1c2ccc(F)cc2C(=O)N2CCn3c(cc4cc(Br)ccc43)C21 (configuration not stated) | 97.6 | 28.5 | > 200 | –
4 | COc1ccc2c(c1)cc1n2CCN2C(=O)c3c(ccn3C)N(C)C12 (configuration not stated) | > 200 | 190 | > 200 | –
5 | CN1c2ccc(F)cc2C(=O)N2CCn3c(cc4cc(OC(F)(F)F)ccc43)C21 (configuration not stated) | > 200 | 0.83 | 95.5 | –
6 | COc1ccc2c(c1)c(CO)c1n2CCN2C(=O)c3cc(C)ccc3N(C)C12 (configuration not stated) | 41.5 | 5.8 | 72.1 | –
7 | CN1c2ccccc2C(=O)N2CCn3c(cc4cc(Br)ccc43)C21 (configuration not stated) | 15.9 | 7.3 | 15.2 | –
8 | COc1ccc2c(c1)c(CN1CCN(C)CC1)c1n2CCN2C(=O)c3cc(F)ccc3N(C)C12 (configuration not stated) | 5.82 | 5.5 | 32.9 | –
9 | COc1ccc2c(c1)cc1n2CCN2C(=O)c3cc(C)ccc3N(C)C12 (configuration not stated) | > 200 | 19.4 | > 200 | –
10 | COc1ccc2c(c1)N(C)C1c3cc4ccccc4n3CCN1C2=O (configuration not stated) | > 200 | 124 | 24.3 | –
11 | CN1c2ccccc2C(=O)N2CCn3c(cc4cc(O)ccc43)C21 (configuration not stated) | 16.8 | 44.3 | 14.5 | –
12 | COc1ccc2c(c1)c(C=O)c1n2CCN2C(=O)c3cc(C)ccc3N(C)C12 (configuration not stated) | 70.5 | 18.1 | > 200 | –
13 | CN1c2ccccc2C(=S)N2CCn3c(cc4cc(F)ccc43)C21 (configuration not stated) | > 200 | > 200 | > 200 | –
14 | COc1ccc2c(c1)cc1n2CCN2C(=O)c3ccccc3N(C)C12 (configuration not stated) | 20.2 | 12 | 2.7 | –
15 | COc1ccc2c(c1)cc1n2CCCN2C(=O)c3ccccc3N(C)C12 (configuration not stated) | 196 | 56 | 32 | –
16 | Cc1ccc2c(c1)cc1n2CCN2C(=O)c3cc(F)ccc3N(C)C12 (configuration not stated) | 1 | 0.06 | 22.8 | –
17 | CN1c2ccccc2C(=O)N2CCn3c(cc4cc(Cl)ccc43)C21 (configuration not stated) | 13.5 | 4.4 | 27.7 | inhibition [1]: Active; inhibition [2]: inactive
18 | CN1c2ccccc2C(=O)N2CCc3c([nH]c4ccccc34)[C@H]21 | 22.1 | > 200 | > 200 | –
19 | CN1c2ccccc2C(=O)N2CCn3c(cc4ccc(Cl)cc43)C21 (configuration not stated) | > 200 | > 200 | > 200 | –
20 | COc1ccc2c(c1)c(C=O)c1n2CCN2C(=O)c3cc(F)ccc3N(C)C12 (configuration not stated) | > 200 | > 200 | 59.2 | –
21 | COc1ccc2c(c1)cc1n2C(C)(C)CN2C(=O)c3cc(F)ccc3N(C)C12 (configuration not stated) | 10.7 | 1.5 | > 200 | –
22 | CN1c2ccccc2C(=O)N2CCCn3c(cc4cc(O)ccc43)C21 (configuration not stated) | > 200 | > 200 | 111 | –
23 | COc1cc2cc3n(c2c(OC)c1OC)CCN1C(=O)c2ccccc2N(C)C31 (configuration not stated) | > 200 | > 200 | > 200 | –

Row | Compound | IC50 (MDA-MB-435) [µM] | IC50 (HCT-116) [µM] | IC50 (A549) [µM] | other results
24 | CN1c2ccccc2C(=O)N2CCn3c(cc4cc(F)ccc43)C21 (configuration not stated) | > 200 | > 200 | > 200 | –
25 | COc1ccc2c(c1)c(Br)c1n2CCN2C(=O)c3cc(F)ccc3N(C)C12 (configuration not stated) | 89.1 | 9.2 | 12.3 | –
26 | COc1ccc2c(c1)cc1n2C(C)(C)CN2C(=O)c3ccccc3N(C)C12 (configuration not stated) | 86.4 | 6.2 | 181 | –
27 | CN1c2ccccc2C(=O)N2CCn3c(cc4ccccc43)C21 (configuration not stated) | > 200 | 47.5 to 48.5 | 21.5 | inhibition [1]: Active; inhibition [2]: inactive
28 | CSc1ccc2cc3n(c2c1)CCN1C(=O)c2cc(F)ccc2N(C)C31 (configuration not stated) | 85.8 | 9.4 | 8.3 | –
29 | COc1ccc2c(c1)cc1n2CCN2C(=O)c3cc(OC)c(OC)cc3N(C)C12 (configuration not stated) | 23.8 | > 121 | > 200 | –
30 | CN1c2ccc(F)cc2C(=O)N2CCn3c(cc4cc(Cl)ccc43)C21 (configuration not stated) | 143 | 6.7 | 53 | –
31 | Cc1ccc2c(c1)c(Br)c1n2CCN2C(=O)c3ccccc3N(C)C12 (configuration not stated) | 12.3 | 3.3 | 14.1 | –
32 | CN1c2ccc(F)cc2C(=O)N2CCn3c(cc4cc(OC5CCC5)ccc43)C21 (configuration not stated) | > 200 | 34.1 | 98.5 | –
33 | CN1c2ccn(C)c2C(=O)N2CCn3c(cc4cc(O)ccc43)C21 (configuration not stated) | > 200 | > 200 | > 200 | –
34 | CC[C@@]1(O)C(=O)OCc2c1cc1n(c2=O)Cc2cc3ccccc3nc2-1 [CAMPTOTHECIN] | 2.7 | 0.02 | 2.8 | IC50 (K562): < 0.003 µM; IC50 [3]: 0.7 µM; IC50 (SK-HEP1): 0.9 µM; Activity [4]: Active; IC50 (PC-3): 2.4 µM; IC50 [5]: 0.003 µM; IC50 (BEL-7404 tumor cell line): 0.4 µM; IC50 (NCI-H446): > 200 µM
35 | COc1ccc2c(c1)cc1n2CCN2C(=O)c3cc(Br)ccc3N(C)C12 (configuration not stated) | > 200 | > 200 | > 200 | –
36 | COc1ccc2c(c1)N(C)C1c3cc4cc(Br)ccc4n3CCN1C2=O (configuration not stated) | > 200 | > 200 | > 200 | –
37 | CN1c2ccsc2C(=O)N2CCn3c(cc4cc(O)ccc43)C21 (configuration not stated) | 66.8 | 106 | 30.3 | –
38 | COc1ccc2c(c1)c(C)c1n2CCN2C(=O)c3cc(F)ccc3N(C)C12 (configuration not stated) | 132 | 21.9 | 13.2 | –
39 | COc1ccc2c(c1)c(CO)c1n2CCN2C(=O)c3cc(F)ccc3N(C)C12 (configuration not stated) | 22.8 | 5.6 | 6.6 | –
40 | CN1c2ccc(F)cc2C(=O)N2CCn3c(cc4cc(OC5CCCCC5)ccc43)C21 (configuration not stated) | 50.1 | 66.8 | 174 | –
41 | COc1ccc2c(c1)cc1n2CCN2C(=O)c3cc(Cl)ccc3N(C)C12 (configuration not stated) | > 200 | 61.3 | > 200 | –
42 | COc1ccc2c(c1)C(=O)N1CCn3c(cc4ccccc43)C1N2C (configuration not stated) | 168 | 49.2 | 15.6 | –
43 | [2H]C([2H])([2H])Oc1ccc2c(c1)cc1n2CCN2C(=O)c3cc(F)ccc3N(C)C12 (configuration not stated) | 11.4 | 0.01 | 31.3 | –
44 | CN1c2ccc(F)cc2C(=O)N2CCn3c(cc4cc(OC5CCCC5)ccc43)C21 (configuration not stated) | > 200 | 57.9 | > 200 | –
45 | Cc1ccc2c(c1)cc1n2CCN2C(=O)c3ccccc3N(C)C12 (configuration not stated) | 13.3 | 0.03 | > 200 | inhibition [1]: Active; inhibition [2]: inactive
46 | COc1ccc2c(c1)N(C)C1c3cc4cc(OC)ccc4n3CCN1C2=O (configuration not stated) | > 200 | 180 | 30.8 | –

Source: ChEMBL document CHEMBL4376872, “Scaffold Hopping of Natural Product Evodiamine: Discovery of a Novel Antitumor Scaffold with Excellent Potency against Colon Cancer” (J Med Chem, 2020)
